Data published in publication PMC3969666 (Pharmacognosy Magazine, 2014).

Tests used:
[1] = tested on: influenza virus strain A/PR8/34(H1N1); format: cell-based, influenza virus A/PR8/34(H1N1) in MDCK cells
Caco-2 cells = test: MTT cytotoxicity test of absorption enhancers with SHL on Caco-2 cells; format: cell-based; conditions: 24 h, with addition of SHL, tested 0.005-1.28 mg/mL
[2] = tested on: gastrointestinal membrane; test: Gastrointestinal membrane toxicity by morphological observation; format: in vivo; conditions: rat
Summary of the method: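 Male Sprague–Dawley rats (~250 g) given SHL with or without absorption enhancers by oral gavage. After 8 h exposure, stomach, jejunum and colon were sectioned, with two sections per tissue on each slide. Sections were HE-stained and examined microscopically for mucosal morphology.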

[3] = enhancement of FD4 absorption; ref 17 (Gao et al., 2008); cited from earlier work

Molecule: NC(=O)c1ncn([C@@H]2O[C@H](CO)[C@@H](O)[C@H]2O)n1 [ribavirin, Ribavirin]
- inhibition rate on influenza virus [1]: remarkable increase in inhibition rate

Molecule: CCCCCCCCCC(=O)[O-].[Na+] [sodium caprate]
- concentration safe for the Caco-2 cells (Caco-2 cells): up to 0.64 mg/mL
- damage in the small intestine ([2]; oral with SHL, 150 mg/kg): significant damage in the small intestine
- change in the morphology of the gastrointestinal membrane ([2]; oral with SHL, 25, 50, 100 mg/kg, 8 h exposure): did not cause any significant change
- damage in the gastro and colon tissues ([2]; oral with SHL, different dosages (25-150 mg/kg)): no significant damage

Molecule: chitosan hexamer
- concentration at which absorption enhancing effect is almost saturable [3]: ~0.5 % (w/v)
